ChEMBL document CHEMBL1152278, “Discovery of ligands for a novel target, the human telomerase RNA, based on flexible-target virtual screening and NMR” (J Med Chem, 2008)

Assay: Binding affinity to human telomerase P2b RNA by […]
Outline: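 hTR-P2b RNA made by in vitro T7 polymerase transcription from a synthetic DNA template. Titration was at 50 μM RNA in 20 mM sodium phosphate pH 6.7, 50 mM NaCl, 90/10% H₂O/D₂O, 15 °C, with ligand added stepwise. Kd was fitted from 800 MHz imino-proton chemical shifts under a fast-exchange model.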
With `O=C(c1ccc(O)cc1)c1ccc(O)cc1` the Kd was 1500 µM. With `Nc1ccc(NC(=O)c2ccc(N)cc2)cc1` the Kd was 180 µM. For `C[n+]1ccc(Nc2ccc(NC(=O)c3ccc(N)cc3)cc2)cc1`, the Kd was 1100 µM. Work on `CCN(CC)Cc1cc(Nc2c3ccccc3nc3c4ccccc4n(C)c23)ccc1O` yielded a Kd of 84 µM. `OCCOCCN1CCN(CCCN2c3ccccc3Sc3ccc(C(F)(F)F)cc32)CC1` showed a Kd of 1100 µM. Work on `C[n+]1ccc(Nc2ccc(NC(=O)c3ccc(N)cc3[N+](=O)[O-])cc2)cc1` yielded a Kd of 570 µM. `CN(C)CCCN1c2ccccc2[C@H]2C[C@H]2c2ccccc21` gave a Kd of 1100 µM. `N#Cc1ccc2c(c1)N(CCCN1CCN(CCO)CC1)c1ccccc1S2` showed a Kd of 310 µM. For `CN1CCN2c3ncccc3Cc3ccccc3C2C1` (stereo not given) [MIRTAZAPINE], the Kd was 1500 µM. In the case of `CN1CCN(CCCN2c3ccccc3Sc3ccc(S(=O)(=O)N(C)C)cc32)CC1` [THIOPROPERAZINE], the Kd is reported as 450 µM.
